From ChEMBL document CHEMBL1122951, “Synthesis of new polyoxin derivatives and their activity against chitin synthase from Candida albicans” (J Med Chem, 1985)

Experiments:
[1] = biological target: Chitin synthase 1 (Candida albicans) (UniProt P23316); assay: Inhibitory activity against chitin synthase from Candida albicans at a concentration 100 uM
Method in brief: (§1)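 Membrane preparation from C. albicans grown in liquid shake culture in Sabouraud broth, pH 6.5, washed in 0.2 M Tris-HCl pH 7.5 and broken with glass beads. Chitin synthase trypsin-activated just before assay. Substrate UDP-GlcNAc 0.5 mM. Percent inhibition at the stated inhibitor concentration, mean of triplicate assays.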

[2] = biological target: Chitin synthase 1 (Candida albicans) (UniProt P23316); assay: Inhibitory activity against chitin synthase from Candida albicans at a concentration 25 uM; method in brief: as §1
[3] = biological target: Chitin synthase 1 (Candida albicans) (UniProt P23316); assay: Inhibitory activity against chitin synthase from Candida albicans at a concentration 5 uM; method in brief: as §1

Chitin synthase 1 (Candida albicans), sequence (P23316 whole entry, looked up): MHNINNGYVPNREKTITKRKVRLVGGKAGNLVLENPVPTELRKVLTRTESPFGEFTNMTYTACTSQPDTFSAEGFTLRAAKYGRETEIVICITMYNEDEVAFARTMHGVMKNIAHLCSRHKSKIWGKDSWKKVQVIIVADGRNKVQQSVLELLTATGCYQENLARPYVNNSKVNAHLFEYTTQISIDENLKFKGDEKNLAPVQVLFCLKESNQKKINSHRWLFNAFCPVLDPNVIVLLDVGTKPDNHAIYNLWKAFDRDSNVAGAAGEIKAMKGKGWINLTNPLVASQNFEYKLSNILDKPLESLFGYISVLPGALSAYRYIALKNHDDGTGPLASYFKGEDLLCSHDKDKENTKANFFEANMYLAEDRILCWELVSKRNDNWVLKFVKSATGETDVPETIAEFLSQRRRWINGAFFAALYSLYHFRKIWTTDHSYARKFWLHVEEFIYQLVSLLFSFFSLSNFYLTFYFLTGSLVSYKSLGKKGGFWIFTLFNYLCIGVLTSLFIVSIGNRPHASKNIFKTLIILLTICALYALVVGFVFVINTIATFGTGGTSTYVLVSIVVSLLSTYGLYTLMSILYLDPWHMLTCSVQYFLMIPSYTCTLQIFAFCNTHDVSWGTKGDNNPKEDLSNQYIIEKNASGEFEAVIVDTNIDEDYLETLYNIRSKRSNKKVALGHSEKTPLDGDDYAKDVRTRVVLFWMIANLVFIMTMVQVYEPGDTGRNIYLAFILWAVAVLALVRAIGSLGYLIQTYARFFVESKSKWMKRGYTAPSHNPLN

| inhibition [1] [%] | inhibition [2] [%] | inhibition [3] [%] | SMILES |
| --- | --- | --- | --- |
| 0 | 0 | 0 | NC(=O)NCCC[C@@H](N)C(=O)N[C@H](C(=O)O)[C@H]1O[C@@H](n2ccc(=O)[nH]c2=O)[C@H](O)[C@@H]1O |
| 80 | 37 | 0 | NC(=O)NCCC[C@@H](N)C(=O)N[C@@H](C(=O)O)[C@H]1O[C@@H](n2ccc(=O)[nH]c2=O)[C@H](O)[C@@H]1O |

More lines, now with the values behind:

| SMILES | inhibition [1] [%] | inhibition [2] [%] | inhibition [3] [%] |
| --- | --- | --- | --- |
| C[C@@H](N)CNC(C(=O)O)C1OC(n2ccc(=O)[nH]c2=O)C(O)C1O (some centres undefined) | 2 | 0 | 0 |
| C[C@@H](N)C(=O)N[C@@H](C(=O)O)[C@H]1O[C@@H](n2ccc(=O)[nH]c2=O)[C@H](O)[C@@H]1O | 0 | 0 | 0 |
| C[C@H](N)C(=O)N(C)[C@@H](C(=O)O)[C@H]1O[C@@H](n2ccc(=O)[nH]c2=O)[C@H](O)[C@@H]1O | 0 | 0 | 0 |
| N[C@@H](C(=O)N[C@@H](C(=O)O)[C@H]1O[C@@H](n2ccc(=O)[nH]c2=O)[C@H](O)[C@@H]1O)[C@H](O)Cc1ccc(O)cc1 | 100 | 96 | 79 |
| C[C@@H](O)[C@H](N)C(=O)N[C@@H](C(=O)O)[C@H]1O[C@@H](n2ccc(=O)[nH]c2=O)[C@H](O)[C@@H]1O | 53 | 26 | 8 |
| C[C@H](N)C(=O)N[C@@H](C(=O)O)[C@H]1O[C@@H](n2ccc(=O)[nH]c2=O)[C@H](O)[C@@H]1O | 45 | 20 | 0 |
